This passage reports Activity and Kd results from ChEMBL document CHEMBL1240333, “Surveying polypeptide and protein domain conformation and association with FlAsH and ReAsH” (Nat Chem Biol, 2007).

Assay [1] concerns the target T1, Transcription factor Jun (Homo sapiens, UniProt P05412). As to the kind of experiment: Binding affinity to c-Jun homodimer containing bipartite tetracysteine motif at 100 nM.
Assay [2] concerns the target T1, Transcription factor Jun. As to the kind of experiment: Binding affinity to wild-type c-Jun homodimer at by circular dichroism spectroscopy.
Assay [3] has as its target T1, Transcription factor Jun. Briefly: Binding affinity to c-Jun homodimer containing bipartite tetracysteine motif at 25 nM. An outline of the steps: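 Fluorescence titration: 25 nM FlAsH or ReAsH titrated with increasing synthetic peptide or protein domain in 100 mM Tris-HCl pH 7.8 with 3.5 mM TCEP, 1 mM EDT, 1 mM EDTA. Emission read at 530 ± 12.5 nm (FlAsH) or 630 ± 17.5 nm (ReAsH) after reaching equilibrium, tracked over time. Apparent Kd taken from intensity versus concentration. Points are means of ≥3 independent titrations ± s.d.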

The target of assay [4] is T1, Transcription factor Jun. As to the kind of experiment: Binding affinity to wild type c-Jun homodimer by circular dichroism spectroscopy.

The structures appear in SMILES notation. Calls of active or inactive are those of the source. The calls are words filed in the database; no cut-off is given here. Peptide text beside a SMILES is read from it.

T1 sequence (P05412 whole entry): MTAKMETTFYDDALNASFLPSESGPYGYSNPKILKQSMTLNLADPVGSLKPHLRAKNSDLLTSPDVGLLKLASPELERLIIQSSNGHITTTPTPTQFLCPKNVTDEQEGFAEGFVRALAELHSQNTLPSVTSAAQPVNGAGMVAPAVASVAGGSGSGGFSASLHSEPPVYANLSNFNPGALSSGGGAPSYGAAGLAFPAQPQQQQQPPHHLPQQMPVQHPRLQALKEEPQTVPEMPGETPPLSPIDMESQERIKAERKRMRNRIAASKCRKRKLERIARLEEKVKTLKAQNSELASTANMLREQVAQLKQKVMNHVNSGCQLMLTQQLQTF

On to `CC[C@H](C)[C@H](NC(=O)[C@H](CCCNC(=N)N)NC(=O)[C@H](Cc1c[nH]c2ccccc12)NC(C)=O)C(=O)N[C@@H](C)C(=O)N[C@@H](CCCNC(=N)N)C(=O)N[C@@H](CC(C)C)C(=O)N[C@@H](CCC(=O)O)C(=O)N[C@@H](CCC(=O)O)C(=O)N[C@@H](CCCCN)C(=O)N[C@H](C(=O)N[C@@H](CCCCN)C(=O)N[C@H](C(=O)N[C@@H](CC(C)C)C(=O)N[C@@H](CCCCN)C(=O)N[C@@H](C)C(=O)N[C@@H](CCC(N)=O)C(=O)N[C@@H](CC(N)=O)C(=O)N[C@@H](CO)C(=O)N[C@@H](CCC(=O)O)C(=O)N[C@@H](CC(C)C)C(=O)N[C@@H](C)C(=O)N[C@@H](CO)C(=O)N[C@H](C(=O)N[C@@H](C)C(=O)N[C@@H](CC(N)=O)C(=O)N[C@@H](CCSC)C(=O)N[C@@H](CC(C)C)C(=O)N[C@@H](CCCNC(=N)N)C(=O)N[C@@H](CCC(=O)O)C(=O)N[C@@H](CCC(N)=O)C(=O)N[C@H](C(=O)N[C@@H](C)C(=O)N[C@@H](CCC(N)=O)C(=O)N[C@@H](CC(C)C)C(=O)N[C@@H](CCCCN)C(=O)N[C@@H](CCC(N)=O)C(=O)N[C@@H](CCCCN)C(=O)N[C@H](C(=O)N[C@@H](CS)C(=O)N[C@@H](CS)C(N)=O)C(C)C)C(C)C)[C@@H](C)O)[C@@H](C)O)C(C)C` (Ac-WRIARLEEKVKTLKAQNSELASTANMLREQVAQLKQKVCC-NH2), for which the outcome at Transcription factor Jun [1] and on Transcription factor Jun [3] was Active. The Kd on Transcription factor Jun [2] was 10 µM. Also, the result at Transcription factor Jun [4] was inactive.
